Laboratory results reported in ChEMBL document CHEMBL1140914, “Synthesis and in vitro and in vivo evaluation of 18F-labeled positron emission tomography (PET) ligands for imaging the vesicular acetylcholine transporter” (J Med Chem, 2009).

Experiments:
[1] = Displacement of [3H]DTG from sigma2 receptor in rat liver membrane; type: cell membranes
How it was run: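 Rat liver membrane homogenate (~300 μg protein) incubated 2 h at room temperature with ~5 nM [3H]DTG plus 1 μM (+)-pentazocine to mask σ1 sites. Haloperidol 10 μM defines nonspecific binding. Filtered and counted.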

[2] = target: T1, Vesicular acetylcholine transporter (Homo sapiens, UniProt Q16572); experiment: Displacement of [3H]vesamicol from human vesicular acetylcholine transporter expressed in rat PC12 cells by liquid scintillation spectrometry; type: cell-based, PC-12
T1 sequence (Q16572 whole entry): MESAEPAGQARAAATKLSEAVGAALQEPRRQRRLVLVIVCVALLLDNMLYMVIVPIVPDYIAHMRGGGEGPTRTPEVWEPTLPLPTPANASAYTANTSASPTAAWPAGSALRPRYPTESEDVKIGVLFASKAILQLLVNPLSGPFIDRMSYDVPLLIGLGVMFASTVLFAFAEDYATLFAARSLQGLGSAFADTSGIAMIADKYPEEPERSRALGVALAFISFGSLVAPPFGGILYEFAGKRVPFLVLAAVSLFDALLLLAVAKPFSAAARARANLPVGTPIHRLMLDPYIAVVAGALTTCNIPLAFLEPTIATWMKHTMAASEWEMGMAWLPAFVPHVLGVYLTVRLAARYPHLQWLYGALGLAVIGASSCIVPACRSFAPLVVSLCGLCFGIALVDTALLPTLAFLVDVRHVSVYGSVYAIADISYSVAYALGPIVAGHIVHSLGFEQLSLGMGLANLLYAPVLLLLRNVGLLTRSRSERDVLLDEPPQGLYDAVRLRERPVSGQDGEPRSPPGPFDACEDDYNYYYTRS

[3] = Selectivity ratio of Ki for human vesicular acetylcholine transporter to Ki for sigma1 receptor in guinea pig brain membrane; type: cell membranes
[4] = target: Sigma non-opioid intracellular receptor 1 (Cavia porcellus, UniProt Q60492); experiment: Displacement of [3H](+)-pentazocine from sigma1 receptor in guinea pig brain membrane by liquid scintillation counting; type: cell membranes
Brain [5] = experiment: Drug uptake in Sprague-Dawley rat brain at 25 to 35 uCi, iv after 5 mins postinjection by […]; type: ADME, organism-based; settings: in vivo
How it was run: (§1)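 Mature male Sprague-Dawley rats (250–400 g) under 2–3% isoflurane got 25–35 μCi tracer in 100–150 μL saline via tail vein. Groups of at least 4 were euthanized at 5 min, 30 min, 1 h or 2 h. Brain was dissected into regions, and tissues were weighed and gamma counted against an injectate standard. Values are %ID/g, mean ± SD.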

Brain [6] = experiment: Drug uptake in Sprague-Dawley rat brain at 25 to 35 uCi, iv after 30 mins postinjection by […]; type: ADME, organism-based; settings: in vivo, 0.5 h; how it was run: as §1
Lung [7] = experiment: Drug uptake in Sprague-Dawley rat lung at 25 to 35 uCi, iv after 2 hrs postinjection by […]; type: ADME, organism-based; settings: in vivo; how it was run: as §1
Bone [8] = experiment: Drug uptake in Sprague-Dawley rat bone at 25 to 35 uCi, iv after 2 hrs postinjection by […]; type: ADME, organism-based, Bone element; settings: in vivo; how it was run: as §1
Blood [9] = experiment: Drug uptake in Sprague-Dawley rat blood at 25 to 35 uCi, iv after 2 hrs postinjection by […]; type: ADME, organism-based; settings: in vivo; how it was run: as §1
Lung [10] = experiment: Drug uptake in Sprague-Dawley rat lung at 25 to 35 uCi, iv after 30 mins postinjection by […]; type: ADME, organism-based; settings: in vivo, 0.5 h; how it was run: as §1
Heart [11] = experiment: Drug uptake in Sprague-Dawley rat heart at 25 to 35 uCi, iv after 5 mins postinjection by […]; type: ADME, organism-based; settings: in vivo; how it was run: as §1
Heart [12] = experiment: Drug uptake in Sprague-Dawley rat heart at 25 to 35 uCi, iv after 2 hrs postinjection by […]; type: ADME, organism-based; settings: in vivo; how it was run: as §1
Liver [13] = experiment: Drug uptake in Sprague-Dawley rat liver at 25 to 35 uCi, iv after 2 hrs postinjection by […]; type: ADME, organism-based; settings: in vivo; how it was run: as §1
Bone [14] = experiment: Drug uptake in Sprague-Dawley rat bone at 25 to 35 uCi, iv after 30 mins postinjection by […]; type: ADME, organism-based, Bone element; settings: in vivo, 0.5 h; how it was run: as §1
Brain [15] = experiment: Drug uptake in Sprague-Dawley rat brain at 25 to 35 uCi, iv after 1 hr postinjection by […]; type: ADME, organism-based; settings: in vivo; how it was run: as §1
Lung [16] = experiment: Drug uptake in Sprague-Dawley rat lung at 25 to 35 uCi, iv after 1 hr postinjection by […]; type: ADME, organism-based; settings: in vivo; how it was run: as §1
Blood [17] = experiment: Drug uptake in Sprague-Dawley rat blood at 25 to 35 uCi, iv after 5 mins postinjection by […]; type: ADME, organism-based; settings: in vivo; how it was run: as §1
Muscle tissue [18] = experiment: Drug uptake in Sprague-Dawley rat muscle at 25 to 35 uCi, iv after 30 mins postinjection by […]; type: ADME, organism-based; settings: in vivo, 0.5 h; how it was run: as §1
Kidney [19] = experiment: Drug uptake in Sprague-Dawley rat kidney at 25 to 35 uCi, iv after 2 hrs postinjection by […]; type: ADME, organism-based; settings: in vivo; how it was run: as §1
Kidney [20] = experiment: Drug uptake in Sprague-Dawley rat kidney at 25 to 35 uCi, iv after 1 hr postinjection by […]; type: ADME, organism-based; settings: in vivo; how it was run: as §1
Lung [21] = experiment: Drug uptake in Sprague-Dawley rat lung at 25 to 35 uCi, iv after 5 mins postinjection by […]; type: ADME, organism-based; settings: in vivo; how it was run: as §1
Brain [22] = experiment: Drug uptake in Sprague-Dawley rat brain at 25 to 35 uCi, iv after 2 hrs postinjection by […]; type: ADME, organism-based; settings: in vivo; how it was run: as §1
Heart [23] = experiment: Drug uptake in Sprague-Dawley rat heart at 25 to 35 uCi, iv after 30 mins postinjection by […]; type: ADME, organism-based; settings: in vivo, 0.5 h; how it was run: as §1
Bone [24] = experiment: Drug uptake in Sprague-Dawley rat bone at 25 to 35 uCi, iv after 5 mins postinjection by […]; type: ADME, organism-based, Bone element; settings: in vivo; how it was run: as §1
Muscle tissue [25] = experiment: Drug uptake in Sprague-Dawley rat muscle at 25 to 35 uCi, iv after 5 mins postinjection by […]; type: ADME, organism-based; settings: in vivo; how it was run: as §1
Liver [26] = experiment: Drug uptake in Sprague-Dawley rat liver at 25 to 35 uCi, iv after 30 mins postinjection by […]; type: ADME, organism-based; settings: in vivo, 0.5 h; how it was run: as §1
Muscle tissue [27] = experiment: Drug uptake in Sprague-Dawley rat muscle at 25 to 35 uCi, iv after 1 hr postinjection by […]; type: ADME, organism-based; settings: in vivo; how it was run: as §1
Bone [28] = experiment: Drug uptake in Sprague-Dawley rat bone at 25 to 35 uCi, iv after 1 hr postinjection by […]; type: ADME, organism-based, Bone element; settings: in vivo; how it was run: as §1
[29] = Drug uptake in Sprague-Dawley rat fat at 25 to 35 uCi, iv after 1 hr postinjection by […]; type: ADME, organism-based, Adipose tissue; settings: in vivo; how it was run: as §1
Kidney [30] = experiment: Drug uptake in Sprague-Dawley rat kidney at 25 to 35 uCi, iv after 30 mins postinjection by […]; type: ADME, organism-based; settings: in vivo, 0.5 h; how it was run: as §1
Liver [31] = experiment: Drug uptake in Sprague-Dawley rat liver at 25 to 35 uCi, iv after 1 hr postinjection by […]; type: ADME, organism-based; settings: in vivo; how it was run: as §1
Liver [32] = experiment: Drug uptake in Sprague-Dawley rat liver at 25 to 35 uCi, iv after 5 mins postinjection by […]; type: ADME, organism-based; settings: in vivo; how it was run: as §1
Kidney [33] = experiment: Drug uptake in Sprague-Dawley rat kidney at 25 to 35 uCi, iv after 5 mins postinjection by […]; type: ADME, organism-based; settings: in vivo; how it was run: as §1
Blood [34] = experiment: Drug uptake in Sprague-Dawley rat blood at 25 to 35 uCi, iv after 1 hr postinjection by […]; type: ADME, organism-based; settings: in vivo; how it was run: as §1
Heart [35] = experiment: Drug uptake in Sprague-Dawley rat heart at 25 to 35 uCi, iv after 1 hr postinjection by […]; type: ADME, organism-based; settings: in vivo; how it was run: as §1
Blood [36] = experiment: Drug uptake in Sprague-Dawley rat blood at 25 to 35 uCi, iv after 30 mins postinjection by […]; type: ADME, organism-based; settings: in vivo, 0.5 h; how it was run: as §1
[37] = Drug uptake in Sprague-Dawley rat fat at 25 to 35 uCi, iv after 30 mins postinjection by […]; type: ADME, organism-based, Adipose tissue; settings: in vivo, 0.5 h; how it was run: as §1
Muscle tissue [38] = experiment: Drug uptake in Sprague-Dawley rat muscle at 25 to 35 uCi, iv after 2 hrs postinjection by […]; type: ADME, organism-based; settings: in vivo; how it was run: as §1
[39] = Drug uptake in Sprague-Dawley rat fat at 25 to 35 uCi, iv after 5 mins postinjection by […]; type: ADME, organism-based, Adipose tissue; settings: in vivo; how it was run: as §1
[40] = Drug uptake in Sprague-Dawley rat fat at 25 to 35 uCi, iv after 2 hrs postinjection by […]; type: ADME, organism-based, Adipose tissue; settings: in vivo; how it was run: as §1

Chain of Sigma non-opioid intracellular receptor 1 (Q60492 whole entry): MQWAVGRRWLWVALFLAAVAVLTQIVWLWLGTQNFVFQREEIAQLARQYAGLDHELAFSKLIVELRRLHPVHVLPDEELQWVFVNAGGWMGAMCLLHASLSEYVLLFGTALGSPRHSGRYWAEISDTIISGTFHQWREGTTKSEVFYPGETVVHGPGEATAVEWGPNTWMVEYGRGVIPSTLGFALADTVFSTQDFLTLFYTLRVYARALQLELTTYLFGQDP

Compound: O[C@@H]1CCN(Cc2ccc(F)cc2)C[C@H]1N1CCC(c2ccccc2)CC1
- Ki [1]: 35.9 nM
- Ki [2]: 0.22 nM
- Ratio Ki [3]: 98
- Ki [4]: 21.6 nM

Compound: O[C@@H]1Cc2cccc(OC/C=C/I)c2C[C@H]1N1CCC(c2ccccc2)CC1
- Ki [2]: 0.45 nM

Compound: O=C(c1ccc(F)cc1)C1CCN([C@@H]2Cc3ccccc3C[C@H]2O)CC1 (racemic)
- Ki [1]: 251 nM

Compound: O[C@@H]1C[C@H](OCc2ccc(F)cc2)CC[C@H]1N1CCC(c2ccccc2)CC1
- Ki [1]: 15.8 nM
- Ki [2]: 330 nM
- Ki [4]: 21.3 nM

Compound: O[C@@H]1CC[C@H](OCc2ccc(F)cc2)C[C@H]1N1CCC(c2ccccc2)CC1
- Ki [1]: 18.5 nM
- Ki [2]: 10.7 nM
- Ki [4]: 30.6 nM

Compound: O=C(c1ccc([18F])cc1)C1CCN([C@@H]2Cc3ccccc3C[C@H]2O)CC1 (stereo in doubt; (+))
- Drug uptake (Brain [5]): 0.35 % ID/g
- Drug uptake (Brain [6]): 0.071 % ID/g
- Drug uptake (Lung [7]): 0.112 % ID/g
- Drug uptake (Bone [8]): 0.532 % ID/g
- Drug uptake (Blood [9]): 0.027 % ID/g
- Drug uptake (Lung [10]): 0.332 % ID/g
- Drug uptake (Heart [11]): 0.194 % ID/g
- Drug uptake (Heart [12]): 0.031 % ID/g
- Drug uptake (Liver [13]): 0.692 % ID/g
- Drug uptake (Bone [14]): 0.277 % ID/g
- Drug uptake (Brain [15]): 0.041 % ID/g
- Drug uptake (Lung [16]): 0.188 % ID/g
- Drug uptake (Blood [17]): 0.136 % ID/g
- Drug uptake (Muscle tissue [18]): 0.051 % ID/g
- Drug uptake (Kidney [19]): 0.194 % ID/g
- Drug uptake (Kidney [20]): 0.291 % ID/g
- Drug uptake (Lung [21]): 0.904 % ID/g
- Drug uptake (Brain [22]): 0.022 % ID/g
- Drug uptake (Heart [23]): 0.094 % ID/g
- Drug uptake (Bone [24]): 0.187 % ID/g
- Drug uptake (Muscle tissue [25]): 0.047 % ID/g
- Drug uptake (Liver [26]): 1.239 % ID/g
- Drug uptake (Muscle tissue [27]): 0.034 % ID/g
- Drug uptake (Bone [28]): 0.399 % ID/g
- Drug uptake [29]: 0.154 % ID/g
- Drug uptake (Kidney [30]): 0.416 % ID/g
- Drug uptake (Liver [31]): 0.814 % ID/g
- Drug uptake (Liver [32]): 1.849 % ID/g
- Drug uptake (Kidney [33]): 0.791 % ID/g
- Drug uptake (Blood [34]): 0.048 % ID/g
- Drug uptake (Heart [35]): 0.051 % ID/g
- Drug uptake (Blood [36]): 0.087 % ID/g
- Drug uptake [37]: 0.108 % ID/g
- Drug uptake (Muscle tissue [38]): 0.022 % ID/g
- Drug uptake [39]: 0.052 % ID/g
- Drug uptake [40]: 0.15 % ID/g

Compound: O[C@@H]1Cc2cccc(OCCCF)c2C[C@H]1N1CCC(c2ccccc2)CC1
- Ki [2]: 0.77 nM

Compound: O=C(c1ccc(F)cc1)C1CCN([C@@H]2Cc3ccccc3C[C@H]2O)CC1 (stereo in doubt; (+)-9e)
- Ki [1]: 278 nM
